Key:
Rattus norvegicus [1] = species: Rattus norvegicus; test: Inhibition of [3H]-dopamine uptake into rat brain synaptosomes in vitro;Values ranges from :18-39; format: functional
In short: (§1)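 Male Sprague–Dawley rat (180–240 g) cortex (NE, 5-HT) or striatum (DA) crude P2 synaptosomes in 0.32 M sucrose. Preincubated 5 min at 25 °C with drug in Krebs–Ringer phosphate containing ascorbate, EDTA, nialamide; 0.1 μM final [3H]amine added for 5 min. Stopped by cold saline and GF/B filtration; nonspecific uptake at 4 °C. IC50 with 95% limits computed.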

Mus musculus [2] = test: Effective dose required to antagonise clonidine-induced antinociception(ACA) in mouse by peroral administration at maximum response 100.; format: functional
Rattus norvegicus [3] = species: Rattus norvegicus; test: Inhibition of [3H]5-HT uptake into rat brain synaptosomes in vitro Values ranges from: 0.3-0.5; format: functional; in short: as §1
[4] = target: T1, Adrenergic receptor alpha-2 (Rattus norvegicus, UniProt P22086+P19328+P22909); test: Ability to displace [3H]clonidine from alpha-2 adrenergic receptor in rat brain homogenates in vitro; format: tissue-based
T1 sequence (P22086 whole entry): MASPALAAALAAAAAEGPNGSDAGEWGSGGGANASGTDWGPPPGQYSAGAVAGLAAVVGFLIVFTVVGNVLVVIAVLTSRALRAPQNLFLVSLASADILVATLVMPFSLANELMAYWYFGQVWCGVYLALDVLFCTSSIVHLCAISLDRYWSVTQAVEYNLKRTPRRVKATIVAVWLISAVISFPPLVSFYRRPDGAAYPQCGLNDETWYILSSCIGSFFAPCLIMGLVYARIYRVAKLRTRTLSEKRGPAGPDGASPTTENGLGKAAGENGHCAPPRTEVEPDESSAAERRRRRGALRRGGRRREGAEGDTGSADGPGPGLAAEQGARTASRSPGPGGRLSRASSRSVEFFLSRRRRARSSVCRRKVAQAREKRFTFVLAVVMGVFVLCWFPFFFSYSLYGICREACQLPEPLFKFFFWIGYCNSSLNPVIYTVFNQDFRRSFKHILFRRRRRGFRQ
T1 sequence (P19328 whole entry): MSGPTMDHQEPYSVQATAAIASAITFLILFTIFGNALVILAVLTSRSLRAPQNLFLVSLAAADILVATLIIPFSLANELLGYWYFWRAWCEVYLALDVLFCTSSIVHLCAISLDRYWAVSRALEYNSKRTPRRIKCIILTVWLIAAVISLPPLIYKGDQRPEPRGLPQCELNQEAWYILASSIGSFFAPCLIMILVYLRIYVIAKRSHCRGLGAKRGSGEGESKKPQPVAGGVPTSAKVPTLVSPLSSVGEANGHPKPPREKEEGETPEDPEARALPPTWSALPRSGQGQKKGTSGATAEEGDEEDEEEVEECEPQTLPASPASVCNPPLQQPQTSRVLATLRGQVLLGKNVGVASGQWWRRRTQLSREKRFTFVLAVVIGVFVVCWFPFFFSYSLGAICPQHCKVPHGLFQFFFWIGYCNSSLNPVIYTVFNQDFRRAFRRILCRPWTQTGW
T1 sequence (P22909 whole entry): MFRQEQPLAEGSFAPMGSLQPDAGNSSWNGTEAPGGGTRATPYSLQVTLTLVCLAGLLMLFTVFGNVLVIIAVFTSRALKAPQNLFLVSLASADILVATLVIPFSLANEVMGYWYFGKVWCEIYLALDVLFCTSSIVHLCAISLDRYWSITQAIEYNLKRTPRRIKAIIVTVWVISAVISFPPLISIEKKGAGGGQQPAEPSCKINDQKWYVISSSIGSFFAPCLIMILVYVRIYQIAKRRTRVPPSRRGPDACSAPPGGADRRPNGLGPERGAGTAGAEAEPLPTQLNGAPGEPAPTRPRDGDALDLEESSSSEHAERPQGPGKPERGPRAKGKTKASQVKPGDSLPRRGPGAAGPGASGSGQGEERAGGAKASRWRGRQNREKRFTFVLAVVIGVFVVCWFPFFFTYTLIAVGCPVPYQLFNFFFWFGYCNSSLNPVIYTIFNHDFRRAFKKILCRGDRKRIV
In short: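 Rat cerebral cortex homogenized in 50 mM Tris pH 7.7, washed twice by centrifugation at 48000g, resuspended in 50 volumes. Membranes incubated with 0.4 nM [3H]clonidine plus varied test concentrations, 30 min at 25 °C. Nonspecific binding defined with 1 μM unlabeled clonidine. GF/B filtration, scintillation counting. Run in triplicate; logit plot IC50 converted to apparent Ki (Cheng–Prusoff).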

Mus musculus [5] = test: Effective dose required for inhibition of tetrabenazine-induced ptosis in mouse by peroral administration; Values ranges from 12-25; conditions: po
Rattus norvegicus [6] = species: Rattus norvegicus; test: Inhibition of [3H]norepinephrine uptake into rat brain synaptosomes in vitro;Values ranges from :20-180; format: functional; in short: as §1
Rattus norvegicus [7] = species: Rattus norvegicus; test: Inhibition of [3H]dopamine uptake into rat brain synaptosomes in vitro;Value ranges from:2.5-4.5; format: functional; in short: as §1
Mus musculus [8] = test: Effective dose required to antagonise clonidine-induced antinociception(ACA) in mouse by peroral administration;Values ranges from: 15-86; format: functional; conditions: po
Rattus norvegicus [9] = species: Rattus norvegicus; test: Inhibition of [3H]5-HT uptake into rat brain synaptosomes in vitro;Value ranges from:0.2-0.8; format: functional; in short: as §1
Mus musculus [10] = test: Effective dose required for inhibition of tetrabenazine-induced ptosis in mouse by peroral administration at maximum response 30.; format: functional
Rattus norvegicus [11] = species: Rattus norvegicus; test: Inhibition of [3H]norepinephrine uptake into rat brain synaptosomes in vitro;Value ranges from:1.9-4.4; format: functional; in short: as §1

| Structure (SMILES) | IC50 (Rattus norvegicus [1]) | Inhibition (Mus musculus [2]) | IC50 (Rattus norvegicus [3]) | Ki [4] | ED50 (Mus musculus [5]) | IC50 (Rattus norvegicus [6]) | IC50 (Rattus norvegicus [7]) | ED50 (Mus musculus [8]) | IC50 (Rattus norvegicus [9]) | Inhibition (Mus musculus [10]) | IC50 (Rattus norvegicus [11]) |
| --- | --- | --- | --- | --- | --- | --- | --- | --- | --- | --- | --- |
| CC1=C(CC2=NCCN2)CCc2ccccc21.Cl | 26000 nM | 50% | 400 nM | 12 nM | 18 mg/kg | 60000 nM |  |  |  |  |  |
| C1=C(CC2=NCCN2)CCc2ccccc21.Cl [NAPAMEZOLE HYDROCHLORIDE] |  |  |  | 23 nM |  |  | 3300 nM | 36 mg/kg | 400 nM | 35% | 2900 nM |

Reference: ChEMBL document CHEMBL1123816, “Synthesis and antidepressant properties of novel 2-substituted 4,5-dihydro-1H-imidazole derivatives” (J Med Chem, 1987)
